Measured values from ChEMBL document CHEMBL1158984, “Hypolipidemic, anti-inflammatory, and antineoplastic activity and cytotoxicity of flavonolignans isolated from Hydnocarpus wightiana seeds” (J Nat Prod, 1991).
≈ marks a conversion by molar mass, not a printed value.

What was measured:
Ehrlich = test: In vivo antineoplastic activity against mouse Ehrlich ascite carcinoma cells xenografted in CF1 mouse assessed as inhibition of tumor growth at 8 mg/kg/day after 9 days relative to control; assay type: functional; conditions: 216 h
How it was run: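 On day 0, CF1 male mice (ca. 25 g) received 2 × 10^6 Ehrlich ascites cells ip in isotonic saline. Drug in 0.05% Tween 80 water was given at 8 mg/kg/day on days 1–9. On day 10 ascites fluid was collected, and volume and packed-cell volume per animal were used to calculate percent tumor growth inhibition; n = 6, mean ± SD.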

L1210 = test: Cytotoxicity against mouse L1210 cells after 3 days by trypan blue exclusion technique; assay type: functional; conditions: L1210, 72 h, read-out: ED50 (the source's name)
How it was run: (§1)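 Tumor cells were mixed on day 0 with sterile drug at 1–100 µg/ml (from 1 mM stock in 0.05% Tween 80 water) in growth medium, 1 ml final. Cells were counted on day 3, while growth was still logarithmic. The concentration killing 50% of cells was read from a semilog plot.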

[1] = Cytotoxicity against human TE-418 cells after 3 days by trypan blue exclusion technique; assay type: functional; conditions: TE-418, 72 h, read-out: ED50 (the source's name); how it was run: as §1
[2] = Cytotoxicity against human MB9812 cells after 3 days by trypan blue exclusion technique; assay type: functional; conditions: MB9812, 72 h, read-out: ED50 (the source's name); how it was run: as §1
[3] = Cytotoxicity against human TMOLT3 cells after 3 days by trypan blue exclusion technique; assay type: functional; conditions: MOLT-3, 72 h, read-out: ED50 (the source's name); how it was run: as §1
KB = test: Cytotoxicity against human KB cells after 3 days by trypan blue exclusion technique; assay type: functional; conditions: 72 h, read-out: ED50 (the source's name); how it was run: as §1
SW480 = test: Cytotoxicity against human SW480 cells after 3 days by trypan blue exclusion technique; assay type: functional; conditions: SW480, 72 h, read-out: ED50 (the source's name); how it was run: as §1
[4] = Cytotoxicity against human EH118MG cells after 3 days by trypan blue exclusion technique; assay type: functional; conditions: 72 h, read-out: ED50 (the source's name); how it was run: as §1
Mus musculus [5] = test: Hypolipidemic activity in CF1 mouse assessed as serum cholesterol level at 8 mg/kg/day, ip administered for 16 days measured on day 16 relative to control
Mus musculus [6] = test: Hypolipidemic activity in CF1 mouse assessed as serum cholesterol level at 8 mg/kg/day, ip administered for 16 days measured on day 9 relative to control; assay type: functional; conditions: route intraperitoneal
How it was run: (§2)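 Male CF1 mice (28 g) were dosed daily for 16 days, with drug suspended in 1% carboxymethylcellulose. On days 9 and 16 blood was drawn from the tail vein and serum spun at 3000 g for 3 min. Total cholesterol was measured by the Liebermann-Burchard reaction and triglyceride by a commercial kit. Results are percent of vehicle control, n = 6, mean ± SD, Student's t-test.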

Mus musculus [7] = test: Hypolipidemic activity in CF1 mouse assessed as serum cholesterol level at 8 mg/kg/day, ip administered for 16 days measured on day 16 relative to control; assay type: functional; conditions: route intraperitoneal; how it was run: as §2
Mus musculus [8] = test: Antiinflammatory activity against CF1 mouse assessed as inhibition of carrageenan-induced paw edema at 8 mg/kg/day, ip administered 30 mins before carrageenan challenge measured after 3 hrs relative to control; assay type: functional; conditions: route intraperitoneal
How it was run: (§3)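 CF1 male mice (ca. 25 g) got drug ip in 0.05% Tween 80 water twice, 3 h and 30 min before 0.2 ml of 1% carrageenan in 0.9% saline was injected into the right hind plantar surface. The left foot got saline as baseline. After 3 h both feet were cut off at the ankle and paw weight gain was compared; results are percent inhibition, n = 6, mean ± SD.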

[9] = Cytotoxicity against human HeLaS3 cells after 3 days by trypan blue exclusion technique; assay type: functional; conditions: HeLa S3, 72 h, read-out: ED50 (the source's name); how it was run: as §1
Mus musculus [10] = test: Antiinflammatory activity against CF1 mouse assessed as inhibition of carrageenan-induced paw edema at 10 mg/kg administered 30 mins before carrageenan challenge measured after 3 hrs relative to control; assay type: functional; how it was run: as §3
Mus musculus [11] = test: Hypolipidemic activity in CF1 mouse assessed as serum triglyceride level at 150 mg/kg/day administered for 16 days measured on day 16 relative to control; assay type: functional; how it was run: as §2
Mus musculus [12] = test: Hypolipidemic activity in CF1 mouse assessed as serum triglyceride level at 150 mg/kg/day administered for 16 days measured on day 16 relative to control
Mus musculus [13] = test: Hypolipidemic activity in CF1 mouse assessed as serum cholesterol level at 150 mg/kg/day administered for 16 days measured on day 9 relative to control; assay type: functional; how it was run: as §2
Mus musculus [14] = test: Antiinflammatory activity against CF1 mouse assessed as inhibition of carrageenan-induced paw edema at 50 mg/kg administered 30 mins before carrageenan challenge measured after 3 hrs relative to control; assay type: functional; how it was run: as §3
Mus musculus [15] = test: Toxicity in CF1 mouse assessed as change in CNS and motor activity at 8 mg/kg/day administered in multiple doses for 16 days; assay type: organism-based; conditions: in vivo, 384 h
How it was run: (§4)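 During 16 days of multiple ip dosing at 8 mg/kg/day, mice were watched for body weight loss, food consumption, and behavioral, CNS and motor activity.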

Mus musculus [16] = test: Toxicity in CF1 mouse assessed as behavioral changes at 8 mg/kg/day administered in multiple doses for 16 days; assay type: organism-based; conditions: in vivo, 384 h; how it was run: as §4
Mus musculus [17] = test: Toxicity in CF1 mouse assessed as body weight loss at 8 mg/kg/day administered in multiple doses for 16 days; assay type: organism-based; conditions: in vivo, 384 h; how it was run: as §4
Mus musculus [18] = test: Toxicity in CF1 mouse assessed as change in food consumption at 8 mg/kg/day administered in multiple doses for 16 days; assay type: organism-based; conditions: in vivo, 384 h; how it was run: as §4

COc1cc([C@H]2Oc3cc(-c4cc(=O)c5c(O)cc(O)cc5o4)ccc3O[C@@H]2CO)ccc1O [HYDNOCARPIN]
inhibition in vivo at 8 mg/kg/day (Ehrlich): 84.8%
EC50 (L1210): 3.65 µg/mL (≈ 7.86 µM)
EC50 [1]: 2.14 µg/mL (≈ 4.61 µM)
EC50 [2]: 8.18 µg/mL (≈ 17.6 µM)
EC50 [3]: 2.94 µg/mL (≈ 6.33 µM)
EC50 (KB): 1.15 µg/mL (≈ 2.48 µM)
EC50 (SW480): 2 µg/mL (≈ 4.31 µM)
EC50 [4]: 2.59 µg/mL (≈ 5.58 µM)
Activity (Mus musculus [5]): 62%
Activity (Mus musculus [6]): 83%
Activity (Mus musculus [7]): 62%
inhibition in vivo at 8 mg/kg/day (Mus musculus [8]): 42%
EC50 [9]: 2.02 µg/mL (≈ 4.35 µM)

COc1ccc2c(c1)c(CC(=O)O)c(C)n2C(=O)c1ccc(Cl)cc1 [INDOMETHACIN]
inhibition in vivo at 10 mg/kg (Mus musculus [10]): 78%

COc1cc([C@@H]2c3c(oc4cc(O)cc(O)c4c3=O)-c3cc(O)c(O)cc3[C@@H]2CO)ccc1O [NEOHYDNOCARPIN]
inhibition in vivo at 8 mg/kg/day (Ehrlich): 43.1%
EC50 (L1210): 3.29 µg/mL (≈ 7.08 µM)
EC50 [1]: 2.49 µg/mL (≈ 5.36 µM)
EC50 [2]: 4.53 µg/mL (≈ 9.75 µM)
EC50 [3]: 3.05 µg/mL (≈ 6.57 µM)
EC50 (KB): 1.06 µg/mL (≈ 2.28 µM)
EC50 (SW480): 2.03 µg/mL (≈ 4.37 µM)
EC50 [4]: 4.07 µg/mL (≈ 8.76 µM)
Activity (Mus musculus [5]): 79%
Activity (Mus musculus [6]): 85%
Activity (Mus musculus [7]): 79%
inhibition in vivo at 8 mg/kg/day (Mus musculus [8]): 6%
EC50 [9]: 2.12 µg/mL (≈ 4.56 µM)

CCOC(=O)C(C)(C)Oc1ccc(Cl)cc1 [CLOFIBRATE]
Activity (Mus musculus [11]): 75%
Activity (Mus musculus [12]): 75%
Activity (Mus musculus [13]): 88%

O=c1[nH]cc(F)c(=O)[nH]1 [FLUOROURACIL]
EC50 (L1210): 1.41 µg/mL (≈ 10.8 µM)
EC50 [2]: 5.64 µg/mL (≈ 43.4 µM)
EC50 [3]: 2.14 µg/mL (≈ 16.5 µM)
EC50 (KB): 1.25 µg/mL (≈ 9.61 µM)
EC50 (SW480): 3.09 µg/mL (≈ 23.8 µM)
EC50 [4]: 1.28 µg/mL (≈ 9.84 µM)
EC50 [9]: 2.47 µg/mL (≈ 19 µM)

CCCCC1C(=O)N(c2ccccc2)N(c2ccccc2)C1=O [PHENYLBUTAZONE]
inhibition in vivo at 50 mg/kg (Mus musculus [14]): 47%

Nc1ccn([C@@H]2O[C@H](CO)[C@@H](O)[C@@H]2O)c(=O)n1 [CYTARABINE]
EC50 (L1210): 2.76 µg/mL (≈ 11.3 µM)
EC50 [2]: 4.6 µg/mL (≈ 18.9 µM)
EC50 [3]: 2.67 µg/mL (≈ 11 µM)
EC50 (KB): 2.84 µg/mL (≈ 11.7 µM)
EC50 (SW480): 3.42 µg/mL (≈ 14.1 µM)
EC50 [4]: 1.88 µg/mL (≈ 7.73 µM)
EC50 [9]: 2.13 µg/mL (≈ 8.76 µM)

NC(=O)NO [HYDROXYUREA]
EC50 (L1210): 2.67 µg/mL (≈ 35.1 µM)
EC50 [1]: 7.54 µg/mL (≈ 99.1 µM)
EC50 [2]: 7.37 µg/mL (≈ 96.9 µM)
EC50 [3]: 3.18 µg/mL (≈ 41.8 µM)
EC50 (KB): 5.29 µg/mL (≈ 69.6 µM)
EC50 (SW480): 4.79 µg/mL (≈ 63 µM)
EC50 [4]: 2.27 µg/mL (≈ 29.8 µM)
EC50 [9]: 1.96 µg/mL (≈ 25.8 µM)

COc1cc(/C=C(\CO)c2cc([C@H]3Oc4cc(-c5cc(=O)c6c(O)cc(O)cc6o5)ccc4O[C@@H]3CO)cc(OC)c2O)ccc1O [HYDNOWIGHTIN]
inhibition in vivo at 8 mg/kg/day (Ehrlich): 12.1%
EC50 (L1210): 3.07 µg/mL (≈ 4.78 µM)
EC50 [1]: 2.5 µg/mL (≈ 3.89 µM)
EC50 [2]: 7.49 µg/mL (≈ 11.7 µM)
Activity (Mus musculus [15]): Non-toxic
EC50 [3]: 4.33 µg/mL (≈ 6.74 µM)
EC50 (KB): 1.96 µg/mL (≈ 3.05 µM)
EC50 (SW480): 2.38 µg/mL (≈ 3.7 µM)
Activity (Mus musculus [16]): Non-toxic
EC50 [4]: 5.02 µg/mL (≈ 7.81 µM)
Activity (Mus musculus [5]): 59%
Activity (Mus musculus [6]): 80%
Activity (Mus musculus [7]): 59%
Activity (Mus musculus [17]): Non-toxic
inhibition in vivo at 8 mg/kg/day (Mus musculus [8]): 24%
EC50 [9]: 3.01 µg/mL (≈ 4.68 µM)
Activity (Mus musculus [18]): Non-toxic
